# Runt-CBFb FRET: inhibitors of RUNX1 Runt–CBFb binding, primary screen, biochemical, FRET, Cerulean-Runt, Venus-CBFb, uHTS | inhibition, % at 20 µM | Cerulean-Runt/Venus-CBFb FRET ratio 530/480, 1 h | actives 0.46% (n = 220,000) | Runt-related transcription factor 1 (Homo sapiens) + Core-binding factor subunit beta …;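 active = inhibition over about 50% at 20 µM in the single-dose screen, limit read from the data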;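 note: 0% = DMSO wells and 100% = excess unlabeled CBFb competitor control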
#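 test system = Cerulean-Runt domain fusion protein, energy donor | probe or stimulus = Venus-CBFb binding partner, 100 nM | incubation = two 1 h room-temperature incubations shielded from light | detection = fluorescence energy transfer, 422 nm excitation, 530/480 nm emission | measure = loss of energy transfer signal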
# Rce1 inh: yeast Rce1p protease inhibitors, primary screen, biochemical, fluorescence, cell-free homogeneous. CAAX prenyl protease 2 (Saccharomyces cerevisiae (strain ATCC 204508 / S288c)), Q03530. yeast membranes, quenched prenylated peptide cleavage fluorescence. calls only. actives 0.27% (n = 290,000). AID 2563, 2010;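 active = fall in fluorescence gain of 50% or more versus controls, with final raw signal at or below 3038400; inconclusive = same 50% fall but final raw signal above 3038400; inactive = fall in fluorescence gain under 50%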;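 note: plate controls were neutral control wells for no effect and wells lacking membranes for full effect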
# Target sequence (Q03530 whole entry, looked up): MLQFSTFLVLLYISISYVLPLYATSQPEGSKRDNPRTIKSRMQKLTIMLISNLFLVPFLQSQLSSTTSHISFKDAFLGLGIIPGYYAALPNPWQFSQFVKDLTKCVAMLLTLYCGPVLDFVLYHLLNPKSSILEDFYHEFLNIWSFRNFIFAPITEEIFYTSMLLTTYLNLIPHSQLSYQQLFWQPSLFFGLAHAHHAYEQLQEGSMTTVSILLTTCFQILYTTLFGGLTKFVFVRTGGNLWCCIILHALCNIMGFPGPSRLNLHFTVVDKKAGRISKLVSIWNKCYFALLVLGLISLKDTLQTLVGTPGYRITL
# RanGTP-Impb inh: inhibitors of RanGTP-importin-beta interaction, primary screen, biochemical, FRET, CFP-Ran, YFP-importin-beta, homogeneous; actives 1.1% (n = 300,000); AID 2216, 2009; cell-free CFP-Ran/YFP-importin-beta FRET ratio; inhibition, % (test concentration not listed);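 active = more than half of the replicate wells show a fall in the fluorescence ratio signal beyond about 16%, limit read from the data, passing the limit was not always enough; inconclusive = exactly half of the replicate wells pass the set limit; inactive = fewer than half of replicates pass the limit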;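 note: 0% = DMSO wells and 100% = Ran loaded with GDP instead of GTP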
# Vif imaging: HIV Vif self-association inhibitors, primary screen, imaging, HEK293T, single point; actives 0.35% (n = 340,000); inhibition, % at 7.49 µM; HEK293T cells, Vif self-association by quenched fluorescence, 24 h; in the data active = inhibition above about 50%, passing the limit was not always enough; inconclusive = no clear call, values can overlap the other calls; inactive = below about 31%
# Runt-SMMHC FRET: inhibitors of RUNX1 Runt–CBFb-SMMHC binding, primary screen, biochemical, FRET, Cerulean-Runt, Venus-CBFb-SMMHC, uHTS | Runt-related transcription factor 1 (Homo sapiens) + Core-binding factor subunit beta … | Cerulean-Runt/Venus-CBFb-SMMHC FRET ratio 530/480, 1 h | inhibition, % at 20 µM | actives 0.74% (n = 220,000) | AID 1434, 2008;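 active = mean inhibition across duplicate retests at 20 µM reaching about 50%, limit read from the data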;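 note: 0% = DMSO wells and 100% = wells with excess untagged CBFb-SMMHC; inhibitors lower the FRET ratio by blocking Runt binding to CBFb-SMMHC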
# * = called active by the depositor; i = inactive; ? = inconclusive; · = no result given; + = active, no number. Shown are actives, neighbours in structure and some others; about 1.7% of the full set was active somewhere.
SMILES,Runt-CBFb FRET,Rce1 inh,RanGTP-Impb inh,Vif imaging,Runt-SMMHC FRET
Cc1ccc(NC(=O)NNc2cccc(Cl)n2)cc1,3,i,5,-11,8
CCOc1ccc(N=C2NC(=O)S/C2=C\c2ccc(N(C)C)cc2)cc1,-282,i,-33,148*,-124
Oc1c(N=NC(=S)Nc2ccccc2F)c2ccccc2n1Cc1ccccc1,-2,i,?,24,-4
CCN1CCc2c(sc(NC(=O)Nc3ccc(Cl)c(Cl)c3)c2C(N)=O)C1,4,·,·,·,77*
COc1ccc(OC)c(N=c2oc3cc(O)ccc3cc2C(N)=O)c1,120*,i,158*,-9,117*
COc1ccccc1C(=O)Nc1nnc([C@H]2C[C@H](O)[C@@H](CO)O2)s1,·,·,·,10,·
CCOC(=O)c1cc(-c2ccccc2)sc1NC(=O)C(C)Sc1nnc(C)s1 (stereo unspecified),-7,i,?,1,-4
CCN(CC)c1ccc(/C=C(/C#N)C(=O)NCc2ccccc2)o1,-26,i,55*,-1,-19
CCN1CCc2c(sc(NC(=O)c3ccc(C(=O)c4ccccc4)cc3)c2C(N)=O)C1,·,i,9,-6,·
COc1ccc(C2=NOC(C(=O)Nc3cc(C)on3)C2)cc1OC (stereo unspecified),3,i,3,2,0
O=S(=O)(NC1CCCCC1N1CCC(O)CC1)c1ccccc1 (stereo unspecified),·,i,56*,31,·
NC1(C#Cc2ccc3c(=O)c4ccccc4sc3c2)CCCCC1,·,·,·,-3,·
COc1ccc(CCn2c(=N)c(C(=O)NC3CCCC3)cc3c(=O)n4ccccc4nc32)cc1,·,i,-2,10,·
COc1cccc(NC(=O)Nc2c(C)n(C)n(-c3ccccc3)c2=O)c1,2,·,115*,-4,-3
Cc1cc(NS(=O)(=O)c2ccc(NC(=O)c3ccc(Cl)cc3Cl)cc2)no1,·,i,6,55*,·
N=c1c(C(=O)NC2CCCCC2)cc2c(=O)n3ccccc3nc2n1CC1CCCO1 (stereo unspecified),·,i,171*,1,·
CCc1cc(=O)oc2cc(OC(C)C(=O)NCc3ccccn3)ccc12 (stereo unspecified),·,i,3,58*,·
O=C(NNC(=S)NCCc1ccccc1)c1ccc(Br)s1,0,i,-3,-3,1
O=C(Nc1cccc2c1CCCC2)c1cc(C2CCCCN2C(=O)CCCc2ccccc2)on1 (stereo unspecified),·,·,·,-8,·
COCCCN1C(=O)C(CC(=O)NCCCCc2ccccc2)CC(C(=O)N2CCOCC2)=C1C (stereo unspecified),·,·,·,-6,·
CCN1c2ccccc2NC2C1C(C(C)=O)C(=O)N2c1ccc(Cl)cc1 (stereo unspecified),7,i,11,+,8
CC(NC(=O)N(Cc1ccccc1)Cc1ccc2c(c1)OCO2)(C(F)(F)F)C(F)(F)F,1,i,2,83*,-4
FC(F)(F)c1cccc(NC(=S)Nc2cccc(NC(=S)Nc3cccc(C(F)(F)F)c3)n2)c1,23,i,15*,-2,5
Cc1ccc(Nc2nc3ccccc3nc2-n2nc(C)cc2C)cc1,4,i,31*,·,11
CCN(CCO)c1cc(Cl)nc(SC)n1,-1,i,69*,-4,-5
Cc1cccc(NC(=O)c2cc3c(=O)n4ccccc4nc3n(CC(C)C)c2=N)c1,3,i,2,14,9
CCOC(=O)c1c(NC(=O)Cc2ccccc2)sc2c1CCN(C)C2,·,i,76*,9,·
N#CC1=C(N)Oc2cc(O)c(Cl)cc2C1c1cccnc1 (stereo unspecified),·,i,52*,-6,·
